Measured values: ChEMBL document CHEMBL1212721, “Mechanistic and structural insights into the proteolytic activation of Vibrio cholerae MARTX toxin” (Nat Chem Biol, 2009)
Activity calls are given as the source filed them. The rule behind the calls is not given here.

Experiments:
Vibrio cholerae [1] = assay: Inhibition of Vibrio cholerae recombinant MARTX toxin (3391-3650) cysteine protease domain autoprocessing assessed as concentration of InsP6 required to activate half maximal cleavage of the enzyme at 10 uM by Coomassie staining based SDS-PAGE method
How it was run: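 N-terminally His6-tagged CPD (aa 3391–3650, 1 µM) in 60 mM NaCl, 20 mM Tris pH 7.5, 250 mM sucrose was pretreated with 10 µM inhibitor for 30 min at room temperature. InsP6 was added across a concentration range, followed by 1 h at 37°C. Samples were run on SDS-PAGE with Coomassie staining and densitometry. Cleaved/total fraction was plotted against InsP6 and fitted with a Michaelis-Menten function to give AC50(I). Triplicates.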

Vibrio cholerae [2] = assay: Inhibition of Vibrio cholerae recombinant MARTX toxin (3391-3650) cysteine protease domain autoprocessing assessed as reduction of GTPgamma-S-induced activation of protease activity at 100 uM after 15 mins by Coomassie staining based SDS-PAGE method
How it was run: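 His6-tagged CPD (aa 3391–3650, 1 µM) in 60 mM NaCl, 20 mM Tris pH 7.5, 250 mM sucrose was preincubated with 100 µM inhibitor (30 min at room temperature per Methods; 15 min per legend). GTPγS was then added to 200 µM final to trigger autoprocessing, 2 h at 37°C. Read-out was 15% SDS-PAGE with Coomassie staining. Screen run in triplicate; hits confirmed in a secondary screen.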

Vibrio cholerae [3] = assay: Inhibition of MARTX toxin cysteine protease domain autoprocessing at Leu3099 residue in wild type Vibrio cholerae at >50 uM by Western blot
How it was run: (§1)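 Culture supernatants were TCA-precipitated and resolved by SDS-PAGE. Western blot with a polyclonal anti-CPD antibody read out MARTX_Vc processing, seen as accumulation of unprocessed toxin (~460 kDa) compared with untreated wild-type supernatants.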

Vibrio cholerae [4] = assay: Inhibition of MARTX toxin cysteine protease domain autoprocessing at Leu3441 residue in wild type Vibrio cholerae at 100 uM by Western blot; how it was run: as §1
Vibrio cholerae [5] = assay: Inhibition of MARTX toxin cysteine protease domain autoprocessing in wild type Vibrio cholerae by Western blot; how it was run: as §1
HFF [6] = assay: Inhibition of Vibrio cholerae MARTX toxin cysteine protease domain autoprocessing assessed as assessed as reduction in actin cross linking in HFF cells at 50 uM pretreated for 15 before Vibrio cholerae supernatants addition by Western blot; assay type: cell-based
HFF [7] = assay: Inhibition of MARTX toxin cysteine protease domain autoprocessing in Vibrio cholerae assessed as assessed as reduction in actin cross linking in HFF cells exposed to Vibrio cholerae supernatants pretreated at 50 uM for 15 mins by Western blot; assay type: cell-based

For `Cc1cccc(C)c1C(=O)OCC(=O)[C@H](CC(C)C)NC(=O)[C@H](C)NC(=O)OCc1ccccc1`, which Activity (Vibrio cholerae [1]) is on record?
Its Activity is 187 nM.

What about the inhibition (Vibrio cholerae [2]) of the same compound?
The inhibition was “Active”.

`CC(C)C[C@H](NC(=O)OCc1ccccc1)C(=O)N[C@@H](CC(C)C)C(=O)NN(CC(C)C)C(=O)[C@H]1O[C@@H]1C(=O)O` was tested. Which Activity (Vibrio cholerae [1]) did it give?
The Activity was 158 nM.

And the inhibition (Vibrio cholerae [2])?
Its inhibition is “Active”.

What does the source list for `CCOC(=O)[C@H]1O[C@@H]1C(=O)N(CC(C)C)NC(=O)[C@H](CC(C)C)NC(=O)OCc1ccccc1`?
Activity (Vibrio cholerae [1]): 11 nM; inhibition (Vibrio cholerae [2]): Active

Which results are given for `CCOC(=O)[C@H]1O[C@@H]1C(=O)N(CC(C)C)NC(=O)[C@H](CC(C)C)NC(C)=O`?
Activity (Vibrio cholerae [1]): 21 nM; inhibition (Vibrio cholerae [2]): Active

`CCOC(=O)[C@H]1O[C@@H]1C(=O)N(CC(C)C)NC(=O)[C@H](CC(C)C)NC(=O)[C@H](CC(C)C)NC(=O)OCc1ccccc1` (stereo in doubt; 9) was tested. Which Activity (Vibrio cholerae [1]) did it give?
Its Activity is 74 nM.

And the inhibition (Vibrio cholerae [2])?
Its inhibition is “Active”.

How did the Activity (Vibrio cholerae [1]) turn out when `Cc1cccc(C)c1C(=O)OCC(=O)[C@H](CC(C)C)NC(=O)[C@H](C)NC(=O)[C@H](CCC(=O)O)NC(=O)[C@H](CCCCN)NC(=O)OCc1ccccc1` was run?
The Activity was 290 nM.

And the inhibition (Vibrio cholerae [2])?
Its inhibition is “Active”.

What does the source list for `CCOC(=O)[C@H]1O[C@@H]1C(=O)N(CC(C)C)NC(=O)[C@H](CC(C)C)NC(=O)[C@H](CC(C)C)NC(=O)OCc1ccccc1` (stereo in doubt; 7)?
inhibition (Vibrio cholerae [3]): Active; inhibition (Vibrio cholerae [4]): inactive; inhibition (Vibrio cholerae [5]): Dose-dependent effect; inhibition (HFF [6]): Active; inhibition (HFF [7]): Active; Activity (Vibrio cholerae [1]): 457 nM; inhibition (Vibrio cholerae [2]): Active

`Cc1cccc(C)c1C(=O)OCC(=O)[C@H](CC(C)C)NC(=O)[C@H](C)NC(=O)[C@H](CCC(=O)O)NC(=O)OCc1ccccc1` was tested. Which inhibition (Vibrio cholerae [3]) did it give?
The inhibition was “Active”.

What about the inhibition (Vibrio cholerae [4]) of the same compound?
The inhibition was “inactive”.

What about the inhibition (Vibrio cholerae [5]) of the same compound?
Its inhibition is “Dose-dependent effect”.

What about the inhibition (HFF [6]) of the same compound?
The inhibition was “inactive”.

And the inhibition (HFF [7])?
The inhibition was “Active”.

What about the Activity (Vibrio cholerae [1]) of the same compound?
The Activity was 529 nM.

And the inhibition (Vibrio cholerae [2])?
The inhibition was “Active”.

`CCOC(=O)[C@@H]1O[C@H]1C(=O)N(CC(C)C)NC(=O)OCc1ccccc1` (relative stereo) was tested. Which Activity (Vibrio cholerae [1]) did it give?
Its Activity is 1.1 nM.

What about the inhibition (Vibrio cholerae [2]) of the same compound?
Its inhibition is “Active”.

`CCOC(=O)[C@@H]1O[C@H]1C(=O)N(CC(C)C)NC(=O)[C@H](CC(C)C)NC(=O)[C@H](CC(C)C)NC(=O)OCc1ccccc1` was tested. Which Activity (Vibrio cholerae [1]) did it give?
Its Activity is 5.2 nM.

What about the inhibition (Vibrio cholerae [2]) of the same compound?
Its inhibition is “Active”.
